Reference: ChEMBL document CHEMBL3817843, “Understanding Oxadiazolothiazinone Biological Properties: Negative Inotropic Activity versus Cytochrome P450-Mediated Metabolism” (J Med Chem, 2016)
pEC50, pIC50: −log10 of the molar value. Activity calls are given as the source filed them. The rule behind the calls is not given here.

What was measured:
Aorta [1] = test: Vasorelaxant activity in potassium depolarized guinea pig aorta assessed as inhibition of calcium-induced contraction at 10^-6 M preincubated for 30 mins followed by 50 uM diltiazem addition; type: functional, Cavia porcellus; design: scale not given: the % may be the effect or the level left
How it was run: (§1)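 K+-depolarized (80 mM) guinea pig aortic strips contracted with calcium. Compound at 1 μM added 30 min before diltiazem, verapamil or nifedipine. Response expressed as percent change from control. Data given as mean ±, Student's t test.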

Left cardiac atrium [2] = test: Potentiation of verapamil-induced negative inotropic activity in potassium depolarized guinea pig left atrium assessed as reduction in developed tension at 10^-8 M preincubated for 30 mins followed by verapamil addition; type: functional; conditions: Cavia porcellus
How it was run: (§2)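 Guinea pig left atria driven at 1 Hz. Pretreated with compound at 0.01 μM, added 30 min before diltiazem, verapamil or nifedipine. Blocker concentration−response curves analysed by probit (Litchfield and Wilcoxon), n = 6−7. Data given as mean ±, Student's t test.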

Left cardiac atrium [3] = test: Negative inotropic activity in potassium depolarized guinea pig left atrium assessed as EC50 for nifedipine at 10^-8 M preincubated for 30 mins followed by nifedipine addition; type: functional; conditions: Cavia porcellus; how it was run: as §2
Left cardiac atrium [4] = test: Negative inotropic activity in potassium depolarized guinea pig left atrium assessed as reduction in developed tension at 10^-8 M preincubated for 30 mins followed by 0.5 uM nifedipine addition; type: functional, Cavia porcellus; design: scale not given: the % may be the effect or the level left
Liver microsome = test: Stability in human liver microsomes at 1 uM after 2 to 60 mins by LC-MS analysis in absence of NADPH
Aorta [5] = test: Vasorelaxant activity in potassium depolarized guinea pig aorta assessed as IC50 for diltiazem at 10^-8 M preincubated for 30 mins followed diltiazem addition; type: functional, tissue-based; conditions: Cavia porcellus
Aorta [6] = test: Inhibition of nifedipine-induced vasorelaxant activity in potassium depolarized guinea pig aorta assessed as relaxation of calcium-induced contraction at 10^-6 M preincubated for 30 mins followed by nifedipine addition; type: functional, tissue-based; conditions: Cavia porcellus; how it was run: as §1
Aorta [7] = test: Vasorelaxant activity in potassium depolarized guinea pig aorta assessed as relaxation of calcium-induced contraction at 10^-6 M after 30 mins; type: functional, tissue-based; conditions: Cavia porcellus
How it was run: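 Guinea pig aortic strips depolarized with K+ (80 mM). Calcium-induced contraction measured; inhibition expressed as percent change from control, n = 3−5.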

Left cardiac atrium [8] = test: Negative inotropic activity against potassium depolarized guinea pig left atrium assessed as decrease in nifedipine EC50 at 10^-8 M preincubated for 30 mins followed by nifedipine addition relative to control; type: functional, Cavia porcellus
How it was run: (§3)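 Isolated guinea pig left atria, electrically driven at 1 Hz. The pretreatment agent (0.01 μM) was added to the bath 30 min before the L-type calcium channel blocker. Blocker concentration–response curves were then run to obtain the negative inotropic EC50, which was compared with the EC50 for the blocker alone. Data were compared by Student's t test.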

Aorta [9] = test: Inhibition of verapamil-induced vasorelaxant activity in potassium depolarized guinea pig aorta assessed as relaxation of calcium-induced contraction at 10^-6 M preincubated for 30 mins followed by verapamil addition; type: functional, tissue-based; conditions: Cavia porcellus; how it was run: as §1
Left cardiac atrium [10] = test: Negative inotropic activity against potassium depolarized guinea pig left atrium assessed as decrease in diltiazem EC50 at 10^-8 M preincubated for 30 mins followed by diltiazem addition relative to control; type: functional, Cavia porcellus; how it was run: as §3
Left cardiac atrium [11] = test: Negative inotropic activity against potassium depolarized guinea pig left atrium assessed as decrease in verapamil EC50 at 10^-8 M preincubated for 30 mins followed by verapamil addition relative to control; type: functional, Cavia porcellus; how it was run: as §3
Aorta [12] = test: Vasorelaxant activity in potassium depolarized guinea pig aorta assessed as inhibition of calcium-induced contraction at 10^-8 M preincubated for 30 mins followed by 5 uM verapamil addition; type: functional, Cavia porcellus; design: scale not given: the % may be the effect or the level left
Aorta [13] = test: Vasorelaxant activity in potassium depolarized guinea pig aorta assessed as inhibition of calcium-induced contraction at 10^-8 M preincubated for 30 mins followed by 0.5 uM nifedipine addition; type: functional, Cavia porcellus; design: scale not given: the % may be the effect or the level left

CCOC1(c2ccc(Br)cc2)SC=C(C)n2c1noc2=O (centres undefined)
Activity (Aorta [1]): 18%
Activity (Left cardiac atrium [2]): Active
pEC50 (Left cardiac atrium [3]): 7.66
Activity (Left cardiac atrium [4]): 94%
Stability (Liver microsome): Stable
pIC50 (Aorta [5]): 6.33
inhibition (Aorta [6]): Active
inhibition (Aorta [7]): inactive
fold change (FC) (Left cardiac atrium [8]): 11.8
inhibition (Aorta [9]): Active
fold change (FC) (Left cardiac atrium [10]): 3.3
fold change (FC) (Left cardiac atrium [11]): 12
Activity (Aorta [12]): 20%
Activity (Aorta [13]): 10%
